In ChEMBL document CHEMBL4138188, “Eurycomalactone Inhibits Expression of Endothelial Adhesion Molecules at a Post-Transcriptional Level” (J Nat Prod, 2017):
Active and inactive are the calls of the source. No cut-off for these calls is given here.

Experiments:
[1] = organism: Homo sapiens; assay: (§1) Inhibition of NF-kappaB in HUVECtert assessed as reduction in TNFalpha-induced VCAM-1 expression level pretreated for 30 mins followed by TNFalpha stimulation measured after 18 hrs by flow cytometry
In short: (§2)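 FITC-antibody surface staining, flow cytometry; expression relative to TNFα-stimulated control. Parthenolide 10 μM as positive control; means ± SD, n = 3, one-way ANOVA/Dunnett versus vehicle.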

[2] = as §1; set-up: species or system Homo sapiens; in short: as §2
[3] = biological target: T1, NF-kappa-B inhibitor alpha (Homo sapiens) (UniProt P25963); assay: Inhibition of IkappaBalpha degradation in TNFalpha-stimulated HUVECtert at 2 uM pretreated for 30 mins followed by TNFalpha stimulation measured after 5 to 15 mins by Western blot analysis
T1 sequence (whole entry): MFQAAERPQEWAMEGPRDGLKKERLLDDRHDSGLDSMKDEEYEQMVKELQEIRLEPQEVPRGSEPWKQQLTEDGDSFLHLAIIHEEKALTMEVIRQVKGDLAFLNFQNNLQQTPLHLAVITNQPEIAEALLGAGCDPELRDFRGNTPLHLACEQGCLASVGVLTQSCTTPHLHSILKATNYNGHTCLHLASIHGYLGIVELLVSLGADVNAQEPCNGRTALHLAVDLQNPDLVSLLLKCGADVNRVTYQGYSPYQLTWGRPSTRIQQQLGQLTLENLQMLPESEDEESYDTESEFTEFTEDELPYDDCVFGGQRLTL
In short: (§3)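 HUVECtert on gelatin-coated dishes pretreated with 2 μM agent or 0.1% DMSO, then TNFα 10 ng/mL; p-IKKα/β, p-IκBα and total IκBα immunoblotted at 5 or 15 min post-stimulation, actin loading control; means ± SD, n = 3, one-way ANOVA/Dunnett.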

[4] = biological target: T2, Inhibitor of nuclear factor kappa-B kinase subunit alpha (Homo sapiens) (UniProt O15111); assay: Inhibition of IKKalpha phosphorylation level in TNFalpha-stimulated HUVECtert at 2 uM pretreated for 30 mins followed by TNFalpha stimulation measured after 5 to 15 mins by Western blot analysis; in short: as §3
T2 sequence (whole entry): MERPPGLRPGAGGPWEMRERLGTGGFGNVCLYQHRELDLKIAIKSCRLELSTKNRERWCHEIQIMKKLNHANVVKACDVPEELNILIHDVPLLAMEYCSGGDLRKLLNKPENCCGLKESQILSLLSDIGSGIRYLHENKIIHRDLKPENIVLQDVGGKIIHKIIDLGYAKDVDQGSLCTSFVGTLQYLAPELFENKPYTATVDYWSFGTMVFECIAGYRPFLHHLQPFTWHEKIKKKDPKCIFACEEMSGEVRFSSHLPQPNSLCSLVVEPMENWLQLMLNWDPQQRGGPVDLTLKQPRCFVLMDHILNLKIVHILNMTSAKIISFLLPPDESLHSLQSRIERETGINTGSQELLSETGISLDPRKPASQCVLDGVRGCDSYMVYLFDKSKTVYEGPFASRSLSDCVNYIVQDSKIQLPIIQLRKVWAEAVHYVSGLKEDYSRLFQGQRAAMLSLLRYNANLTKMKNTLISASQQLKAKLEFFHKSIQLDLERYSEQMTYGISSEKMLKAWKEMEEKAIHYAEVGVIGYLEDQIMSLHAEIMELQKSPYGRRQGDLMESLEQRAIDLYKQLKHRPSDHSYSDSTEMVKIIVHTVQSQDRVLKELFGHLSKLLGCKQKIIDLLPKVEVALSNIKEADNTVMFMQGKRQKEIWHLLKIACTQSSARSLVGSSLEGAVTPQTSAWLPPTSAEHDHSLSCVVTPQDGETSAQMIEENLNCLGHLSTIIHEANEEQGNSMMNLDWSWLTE

[5] = organism: Homo sapiens; assay: Cytotoxicity against HUVECtert assessed as reduction in cell viability after 18 hrs by resazurin dye based fluorescence assay; assay type: functional
In short: (§4)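 HUVECtert (passage ≤15) seeded on gelatin-coated wells, grown 48 h, then exposed to test agent or 0.1% DMSO vehicle, with or without TNFα; digitonin 100 μg/mL as positive control. After 18 h, supernatant removed, cells washed, then 2 h with 10 μg/mL resazurin in PBS; metabolic conversion read relative to vehicle.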

[6] = Effect on basal VCAM-1 expression level in HUVECtert at 0.5 to 10 uM incubated for 30 mins by flow cytometry; assay type: ADME; settings: human, 0.5 h
In short: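 Unstimulated HUVECtert treated with 0.5−10 μM test agent without TNFα; surface VCAM-1, ICAM-1 or E-selectin stained with FITC-labelled antibodies and read by flow cytometry.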

[7] = biological target: T3, Inhibitor of nuclear factor kappa-B kinase subunit beta (Homo sapiens) (UniProt O14920); assay: Inhibition of IKKbeta phosphorylation level in TNFalpha-stimulated HUVECtert at 2 uM pretreated for 30 mins followed by TNFalpha stimulation measured after 5 to 15 mins by Western blot analysis; in short: as §3
T3 sequence (whole entry): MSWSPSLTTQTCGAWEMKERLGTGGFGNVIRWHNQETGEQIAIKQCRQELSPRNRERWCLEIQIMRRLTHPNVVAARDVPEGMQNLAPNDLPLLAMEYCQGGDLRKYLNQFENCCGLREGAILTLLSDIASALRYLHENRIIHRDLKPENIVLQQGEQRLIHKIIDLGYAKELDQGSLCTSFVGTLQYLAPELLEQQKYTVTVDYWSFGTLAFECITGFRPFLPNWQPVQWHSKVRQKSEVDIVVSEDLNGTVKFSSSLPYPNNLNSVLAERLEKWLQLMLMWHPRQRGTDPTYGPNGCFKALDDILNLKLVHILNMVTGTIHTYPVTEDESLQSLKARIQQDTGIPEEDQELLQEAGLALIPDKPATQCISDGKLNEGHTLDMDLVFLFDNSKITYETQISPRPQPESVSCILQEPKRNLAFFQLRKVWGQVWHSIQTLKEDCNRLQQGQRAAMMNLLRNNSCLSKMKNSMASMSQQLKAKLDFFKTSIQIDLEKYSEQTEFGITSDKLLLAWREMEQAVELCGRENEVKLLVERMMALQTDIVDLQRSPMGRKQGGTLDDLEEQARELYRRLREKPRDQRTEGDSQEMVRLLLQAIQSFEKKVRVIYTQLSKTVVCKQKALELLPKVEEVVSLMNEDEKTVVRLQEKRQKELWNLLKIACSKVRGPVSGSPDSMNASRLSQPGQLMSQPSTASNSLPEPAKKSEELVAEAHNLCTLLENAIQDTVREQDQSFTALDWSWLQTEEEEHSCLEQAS

[8] = organism: Homo sapiens; assay: (§5) Inhibition of NF-kappaB in HUVECtert assessed as reduction in TNFalpha-induced E-selectin expression level pretreated for 30 mins followed by TNFalpha stimulation measured after 5 hrs by flow cytometry; in short: as §2
[9] = as §5; set-up: species or system Homo sapiens; in short: as §2
[10] = organism: Homo sapiens; assay: Reduction in survivin level in HUVECtert at 2 uM measured up to 480 mins by Western blot analysis; assay type: functional
In short: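 HUVECtert treated with 1 μM cycloheximide, 2 μM agent, vehicle, or left untreated for a time course; cyclin D1 or survivin by Western blot, actin loading control; means ± SD of three blots, one-way ANOVA/Dunnett versus untreated.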

[11] = organism: Homo sapiens; assay: Cytotoxicity against TNFalpha-stimulated HUVECtert assessed as reduction in cell viability incubated for 30 mins followed by TNFalpha stimulation measured after 17.5 hrs by resazurin dye based fluorescence assay; assay type: functional; in short: as §4
[12] = organism: Homo sapiens; assay: Reduction in cyclin A level in HUVECtert at 2 uM after 8 hrs by Western blot analysis; assay type: functional

**Q.** What does the source list for `CC1=CC(=O)[C@@H](O)[C@@]2(C)[C@H]1CC(=O)[C@@]1(C)[C@H]3C(=O)O[C@H]([C@@H]3C)[C@H](O)[C@@H]12` [EURYCOMALACTONE]?
**A.** inhibition [1]: Dose-dependent effect; IC50 [2]: 540 nM; inhibition [3]: inactive; inhibition [4]: inactive; Activity [5]: inactive; Activity [6]: Non-Toxic; inhibition [7]: inactive; inhibition [8]: Dose-dependent effect; IC50 [9]: 560 nM; Activity [10]: inactive; Activity [11]: inactive; Activity [12]: inactive
